Results on 4 molecules are retold here after ChEMBL document CHEMBL5390308, “Stapling Amantadine to Melanostatin Neuropeptide: Discovery of Potent Positive Allosteric Modulators of the D2 Receptors” (ACS Med Chem Lett, 2023).

Data set [1] addresses T1, D(2) dopamine receptor (Homo sapiens, UniProt P14416). Put plainly: Positive allosteric modulator activity at human dopamine D2 receptor expressed in CHO cells assessed as reduction in forskolin-stimulated cAMP level by measuring maximum efficacy at 1 nM preincubated for 10 mins followed by forskolin addition measured after 5 mins in presence of dopamine by HTRF assay relative to control. The format is functional, cell-based. To be noted: filed as positive allosteric modulator, time 15.0 min. In short, it runs like this:
(§1)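 Dopamine concentration–response curves run alone or with a fixed compound concentration (0.01 or 1 nM) in human D2R-expressing CHO cells. Forskolin-stimulated cAMP inhibition read by HTRF. Dopamine EC50 and Emax derived from the curves. Three independent experiments in duplicate, mean ± SD.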

The target of data set [2] is T1, D(2) dopamine receptor. Kind of data set: Positive allosteric modulator activity at human dopamine D2 receptor expressed in CHO cells assessed as reduction in forskolin-stimulated cAMP level by measuring maximum efficacy at 10 nM preincubated for 10 mins followed by forskolin addition measured after 5 mins in presence of dopamine by HTRF assay relative to control. The format is functional, cell-based. The arrangement: scale not given: the % may be the effect or the level left. As to conditions: time 15.0 min. An outline of the steps:
(§2)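 CHO cells expressing human D2R, assayed in the presence of 0.1 μM dopamine. Compounds screened between 0.01 nM and 10 μM. Inhibition of forskolin-stimulated cAMP measured by HTRF and expressed as % increase over the 0.1 μM dopamine effect. Mean ± SD of three independent measurements; Student's t-test, p < 0.05.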

Data set [3] deals with T1, D(2) dopamine receptor. Kind of data set: Positive allosteric modulator activity at human dopamine D2 receptor expressed in CHO cells assessed as reduction in forskolin-stimulated cAMP level at 0.01 nM preincubated for 10 mins followed by forskolin addition measured after 5 mins in presence of dopamine by HTRF assay. The format is functional, cell-based. To be noted: time 15.0 min. In short, it runs like this: as §2
In general terms: Cyclic AMP is a second messenger, typically raised through Gs and lowered through Gi signalling.

Data set [4] addresses T1, D(2) dopamine receptor. Put plainly: Positive allosteric modulator activity at human dopamine D2 receptor expressed in CHO cells assessed as fold increase in dopamine potentiation by measuring reduction of forskolin-stimulated cAMP level at 1 nM preincubated for 10 mins followed by forskolin addition measured after 5 mins in presence of dopamine by HTRF assay. The data set is classed as functional, cell-based. To be noted: filed as positive allosteric modulator, time 15.0 min. In short, it runs like this: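 CHO cells stably expressing human D2R. Dopamine concentration–response curves were run with or without modulator at a fixed concentration. D2R activation was read as inhibition of forskolin-stimulated cAMP accumulation by HTRF. The fold shift was derived from DA EC50 values, with Emax also fitted. Three independent experiments, each in duplicate, mean ± SD.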

The nature of data set [5]: Lipophilicity, logP of the compound in Octan-1-ol/water by shake-flask method. The format is physicochemical.
Data set [6] in a line: Neurotoxicity in human SH-SY5Y cells at 200 uM incubated for 48 hrs by MTT assay relative to control. The data set is classed as functional. In short, it runs like this: (§3)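 SH-SY5Y neuroblastoma cells differentiated 6 days with retinoic acid and TPA. Exposed 48 h to compound at 200 μM dissolved in DMSO (0.5% final), with 6-OHDA at 125 μM in PBS as positive control. MTT reduction read-out as % of control. 14–16 wells from 4 independent experiments, mean ± SD; ANOVA with Tukey post hoc test.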
(Formazan colour is commonly taken as a measure of viable cells.)

Data set [7] is described as follows: Neurotoxicity in human SH-SY5Y cells at 125 uM incubated for 48 hrs by MTT assay relative to control. The format is functional. In short, it runs like this: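 SH-SY5Y cells pre-differentiated 6 days with retinoic acid and TPA. 6-OHDA freshly prepared in sterile PBS, tested at 125 μM for 48 h; DMSO-solubilised test agents were run alongside (DMSO 0.5% final). Viability read by MTT reduction, expressed as % of control. 14–16 wells, 4 independent experiments; ANOVA with Tukey post hoc versus control.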

For data set [8], the target named is T1, D(2) dopamine receptor. Put plainly: Positive allosteric modulator activity at human dopamine D2 receptor expressed in CHO cells assessed as reduction in forskolin-stimulated cAMP level at 1 nM preincubated for 10 mins followed by forskolin addition measured after 5 mins in presence of dopamine by HTRF assay. The format is functional, cell-based. To be noted: time 15.0 min. In short, it runs like this: as §1

For data set [9], the target named is T1, D(2) dopamine receptor. Kind of data set: Agonist activity at human dopamine D2 receptor expressed in CHO cells assessed as reduction in forskolin-stimulated cAMP level at 1 to 1000 nM preincubated for 10 mins followed by forskolin addition measured after 5 mins by HTRF assay. The format is functional, cell-based. To be noted: dose 1-1000 nM, time 15.0 min. An outline of the steps: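 Agonist mode, without dopamine, in CHO cells expressing human D2R. Compound tested at 1 nM to 1 μM, with dopamine as positive control. Read-out is inhibition of forskolin-stimulated cAMP accumulation by HTRF. Mean ± standard deviation of three independent measurements.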

For data set [10], the target named is T1, D(2) dopamine receptor. Kind of data set: Positive allosteric modulator activity at human dopamine D2 receptor expressed in CHO cells assessed as fold increase in dopamine potentiation by measuring reduction of forskolin-stimulated cAMP level at 0.01 nM preincubated for 10 mins followed by forskolin addition measured after 5 mins in presence of dopamine by HTRF assay. The format is functional, cell-based. As to conditions: filed as positive allosteric modulator, time 15.0 min. An outline of the steps:
as §1

Data set [11] addresses T1, D(2) dopamine receptor. Put plainly: Positive allosteric modulator activity at human dopamine D2 receptor expressed in CHO cells assessed as reduction in forskolin-stimulated cAMP level at 0.01 nM preincubated for 10 mins followed by forskolin addition measured after 5 mins in presence of dopamine by HTRF assay relative to control. The data set is classed as functional, cell-based. The arrangement: scale not given: the % may be the effect or the level left. To be noted: time 15.0 min. An outline of the steps: as §2

Data set [12] has as its target T1, D(2) dopamine receptor. Put plainly: Positive allosteric modulator activity at human dopamine D2 receptor expressed in CHO cells assessed as reduction in forskolin-stimulated cAMP level by measuring maximum efficacy at 0.01 nM preincubated for 10 mins followed by forskolin addition measured after 5 mins in presence of dopamine by HTRF assay relative to control. The data set is classed as functional, cell-based. To be noted: filed as positive allosteric modulator, time 15.0 min. In short, it runs like this:
as §1

In data set [13] the target is T1, D(2) dopamine receptor. Kind of data set: Positive allosteric modulator activity at human dopamine D2 receptor expressed in CHO cells assessed as reduction in forskolin-stimulated cAMP level preincubated for 10 mins followed by forskolin addition measured after 5 mins in presence of dopamine by HTRF assay (reference value: 87.08 +/- 24.87 nM). The format is functional, cell-based. An outline of the steps: as §1

In the next data set the test system is SH-SY5Y. Put plainly: Neurotoxicity in human SH-SY5Y cells at 200 uM incubated for 48 hrs by MTT assay. The data set is classed as functional, cell-based. An outline of the steps:
as §3

The structures appear in SMILES notation. Calls of active or inactive are those of the source. The calls are words filed in the database; no cut-off is given here. Where a SMILES comes first, the peptide text is derived from it.

T1 sequence (P14416 whole entry): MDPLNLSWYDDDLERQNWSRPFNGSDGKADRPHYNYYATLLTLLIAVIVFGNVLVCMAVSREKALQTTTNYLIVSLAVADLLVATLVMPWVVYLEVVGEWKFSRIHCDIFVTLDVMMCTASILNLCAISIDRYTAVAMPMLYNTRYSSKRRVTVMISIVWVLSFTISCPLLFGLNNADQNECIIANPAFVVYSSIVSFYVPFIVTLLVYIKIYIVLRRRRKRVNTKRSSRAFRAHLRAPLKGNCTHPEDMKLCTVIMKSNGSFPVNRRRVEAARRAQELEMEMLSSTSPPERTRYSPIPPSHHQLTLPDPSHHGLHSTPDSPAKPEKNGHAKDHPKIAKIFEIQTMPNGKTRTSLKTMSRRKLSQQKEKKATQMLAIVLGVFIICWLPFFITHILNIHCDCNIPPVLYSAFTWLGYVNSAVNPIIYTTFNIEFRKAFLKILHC

Turning to `CC(C)C[C@H](NC(=O)[C@@H]1CCCN1)C(=O)NCC(N)=O` (H-Pro-Leu-Gly-NH2), the maximal response (Emax) at D(2) dopamine receptor [1] stood at 100%. Moreover, the Activity at D(2) dopamine receptor [2] is 31.9%; in [6], 94.09%. Further, the outcome at D(2) dopamine receptor [3] was inactive. In addition, the fold change (FC) on D(2) dopamine receptor [4] is 3.7. In data set [5], this molecule displayed a log partition coefficient (logP) of -0.56.
`NCCc1cc(O)c(O)cc1O` [OXIDOPAMINE]: the Activity in data set [7] came out at 58.27%.
`CC(C)C[C@H](NC(=O)[C@@H]1CCCN1)C(=O)NCC(=O)NC12CC3CC(CC(C3)C1)C2`: the result on D(2) dopamine receptor [8], on D(2) dopamine receptor [9] and with SH-SY5Y was inactive. The fold change (FC) on D(2) dopamine receptor [10] was found to be 3.3. In addition, the Activity at D(2) dopamine receptor [11] was 10.3%. Moreover, the Emax at D(2) dopamine receptor [12] turned out to be 100%. Moreover, the EC50 at D(2) dopamine receptor [13] amounted to 26.4 nM.
Regarding `CC(C)C[C@H](NC(=O)[C@@H]1CCCN1C(=O)OC(C)(C)C)C(=O)NCC(=O)NC12CC3CC(CC(C3)C1)C2`, the outcome on D(2) dopamine receptor [8] and on D(2) dopamine receptor [9] was inactive. In addition, the fold change (FC) at D(2) dopamine receptor [10] is 4.9. In addition, the Activity turned out to be 15.3% at D(2) dopamine receptor [11] and 89.73% in data set [6]. Besides, the Emax at D(2) dopamine receptor [12] turned out to be 100%. This molecule also registered a log partition coefficient (logP) in data set [5] of 2.62. The 50% effective concentration (EC50) on D(2) dopamine receptor [13] is 17.8 nM.

The Emax is the maximal effect, on the per cent scale that the assay sets. A word on the logP: it is the decadic logarithm of the partition coefficient of the neutral form, usually between octanol and water. Usually EC50 stands for the midpoint of the concentration-response curve.
